# Source: ChEMBL document CHEMBL1123867, “Anticonvulsant O-alkyl sulfamates. 2,3:4,5-Bis-O-(1-methylethylidene)-beta-D-fructopyranose sulfamate and related compounds” (1987)
# Active and inactive are the calls of the source. The calls are words filed in the database; no cut-off is given here.
# Tests used:
# Mus musculus [1] = test: Percentage block of the hind-limb tonic-extensor seizure was determined after application of an electric shock to mice for 240 min followed by 200 mg/kg peroral dose; format: functional; conditions: route oral
# In short: (§1)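 Supramaximal electroshock: 50-mA current (60 Hz, 0.20 s) via corneal electrodes induced hind-limb tonic extension; inhibition of this component scored as activity. Mice dosed ip and/or po in aqueous solution or suspension (ca. 0.1% Tween 80, distilled water). Tested at 30, 60, 120 and 240 min (sometimes 45 min); ten mice per time point.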
# Mus musculus [2] = test: Percentage block of the hind-limb tonic-extensor seizure was determined after application of an electric shock to mice for 120 min followed by 100 mg/kg intraperitoneal dose; format: functional; in short: as §1
# Mus musculus [3] = test: Percentage block of the hind-limb tonic-extensor seizure was determined after application of an electric shock to mice for 120 min followed by 200 mg/kg peroral dose; format: functional; conditions: route oral; in short: as §1
# Mus musculus [4] = test: Anticonvulsant activity following p.o. administration by standard maximal electroshock test in mice.; format: functional; conditions: po; in short: as §1
# Mus musculus [5] = test: Percentage block of the hind-limb tonic-extensor seizure was determined after application of an electric shock to mice for 60 min followed by 100 mg/kg intraperitoneal dose; format: functional; in short: as §1
# Mus musculus [6] = test: Percentage block of the hind-limb tonic-extensor seizure was determined after application of an electric shock to mice for 30 min followed by 200 mg/kg peroral dose; format: functional; conditions: route oral; in short: as §1
# Mus musculus [7] = test: Percentage block of the hind-limb tonic-extensor seizure was determined after application of an electric shock to mice for 60 min followed by 200 mg/kg peroral dose; format: functional; conditions: route oral
# In short: (§2)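 Mouse MES test: supramaximal seizure from a 50-mA current (60 Hz, 0.20-s) through corneal electrodes. […] Ten mice per time point. Compound given in aqueous solution or in suspension in ca. 0.1% Tween 80 and distilled water. Free food and water except during testing.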
# Mus musculus [8] = test: Anticonvulsant activity by using a standard maximal electroshock test (MES) in mice, by 100 mg/kg intraperitoneal administration of the compound; I=inactive, 0-10% block; format: functional, organism-based; design: dose 100 mg/kg; in short: as §1
# Mus musculus [9] = test: Percentage block of the hind-limb tonic-extensor seizure was determined after application of an electric shock to mice for 240 min followed by 100 mg/kg intraperitoneal dose; format: functional; in short: as §1
# Mus musculus [10] = test: Percentage block of the hind-limb tonic-extensor seizure was determined after application of an electric shock to mice for 30 min followed by 100 mg/kg intraperitoneal dose; format: functional; in short: as §1
# Mus musculus [11] = test: Anticonvulsant activity by using a standard maximal electroshock test (MES) in mice, by intraperitoneal administration of the compound; format: functional; conditions: ip; in short: as §1
# Mus musculus [12] = test: Percentage block of the hind-limb tonic-extensor seizure was determined after application of an electric shock to mice for 30 min followed by 400 mg/kg peroral dose; format: functional; conditions: route oral; in short: as §1
# Mus musculus [13] = test: Percentage block of the hind-limb tonic-extensor seizure was determined after application of an electric shock to mice for 60 min followed by 400 mg/kg peroral dose; format: functional; conditions: route oral; in short: as §2
# Mus musculus [14] = test: Percentage block of the hind-limb tonic-extensor seizure was determined after application of an electric shock to mice for 60 min followed by 200 mg/kg intraperitoneal dose; format: functional; in short: as §2
# Mus musculus [15] = test: Percentage block of the hind-limb tonic-extensor seizure was determined after application of an electric shock to mice for 30 min followed by 200 mg/kg intraperitoneal dose; format: functional; in short: as §1
# Mus musculus [16] = test: Percentage block of the hind-limb tonic-extensor seizure was determined after application of an electric shock to mice for 120 min followed by 400 mg/kg peroral dose; format: functional; conditions: route oral; in short: as §1
# Mus musculus [17] = test: Percentage block of the hind-limb tonic-extensor seizure was determined after application of an electric shock to mice for 240 min followed by 400 mg/kg peroral dose; format: functional; conditions: route oral; in short: as §1
# Mus musculus [18] = test: Percentage block of the hind-limb tonic-extensor seizure was determined after application of an electric shock to mice for 120 min followed by 200 mg/kg intraperitoneal dose; format: functional; in short: as §1
# Mus musculus [19] = test: Percentage block of the hind-limb tonic-extensor seizure was determined after application of an electric shock to mice for 240 min followed by 200 mg/kg intraperitoneal dose; format: functional; in short: as §1
# Mus musculus [20] = test: Anticonvulsant activity by using a standard maximal electroshock test (MES) in mice, by 200 mg/kg peroral administration of the compound; I=inactive, 0-10% block; format: functional, organism-based; design: dose 200 mg/kg; in short: as §1
SMILES,Block (Mus musculus [1]) [%],Block (Mus musculus [2]) [%],Block (Mus musculus [3]) [%],ED50 (Mus musculus [4]) [mg/kg],Block (Mus musculus [5]) [%],Block (Mus musculus [6]) [%],Block (Mus musculus [7]) [%],ED50 (Mus musculus [8]),Block (Mus musculus [9]) [%],Block (Mus musculus [10]) [%],ED50 (Mus musculus [11]) [mg/kg],Block (Mus musculus [12]) [%],Block (Mus musculus [13]) [%],Block (Mus musculus [14]) [%],Block (Mus musculus [15]) [%],Block (Mus musculus [16]) [%],Block (Mus musculus [17]) [%],Block (Mus musculus [18]) [%],Block (Mus musculus [19]) [%],ED50 (Mus musculus [20])
NS(=O)(=O)OCC(c1ccccc1)c1ccccc1,100,0,80,147,0,80,70,inactive,0,0,–,–,–,–,–,–,–,–,–,–
CC1(C)O[C@@H]2CO[C@@]3(COS(=O)(=O)N=[N+]=[N-])OC(C)(C)OC3[C@@H]2O1 (stereo partly drawn),100,50,70,~200,40,30,50,–,30,20,> 100,–,–,–,–,–,–,–,–,–
CC1(COS(N)(=O)=O)CCCCC1,–,–,–,~400,–,–,–,–,–,–,270,50,40,30,30,80,30,20,20,–
CC1(C)OCC(COS(N)(=O)=O)O1 (stereo not drawn),100,90,100,~75,70,70,90,–,70,50,~100,–,–,–,–,–,–,–,–,–
CCCCCCCCCC1(C)OCC(COS(N)(=O)=O)O1 (stereo not drawn),–,–,–,> 200,–,–,–,–,–,–,319,–,–,–,–,–,–,–,–,–
CC(=O)Nc1nnc(S(N)(=O)=O)s1 [ACETAZOLAMIDE],–,–,–,45,–,–,–,–,–,–,–,–,–,–,–,–,–,–,–,–
NS(=O)(=O)OCCc1ccccc1 [SULFAMIC ACID PHENETHYL ESTER],80,70,100,~100,100,70,100,–,20,90,~50,–,–,–,–,–,–,–,–,–
CC1(C)OC[C@@H]2O[C@@]3(COS(N)(=O)=O)OC(C)(C)OC3[C@@H]2O1 (stereo partly drawn),50,20,70,150,50,70,80,–,0,30,100,–,–,–,–,–,–,–,–,–
CC1(C)O[C@@H]2[C@H](O1)[C@H]1OC(C)(C)OC1O[C@@H]2COS(N)(=O)=O (stereo partly drawn),–,–,–,> 200,–,–,–,–,–,–,175,50,80,40,20,90,80,50,30,–
CC1(C)OC2[C@H](O)[C@H](O)CO[C@@]2(COS(N)(=O)=O)O1 (stereo partly drawn),0,–,0,–,0,0,0,inactive,0,0,–,–,–,–,–,–,–,–,–,inactive
NS(=O)(=O)OCC1COc2ccccc2O1 (stereo not drawn),80,30,80,118,60,100,100,–,0,–,~100,–,–,–,–,–,–,–,–,–
CC1(C)OC2C3OC4(CCCCC4)O[C@@H]3CO[C@@]2(COS(N)(=O)=O)O1 (stereo partly drawn),20,0,20,> 400,0,10,0,inactive,0,0,–,–,–,–,–,–,–,–,–,–
CN(C)S(=O)(=O)OC[C@@]12OC[C@H]3OC(C)(C)OC3C1OC(C)(C)O2 (stereo partly drawn),80,50,80,> 200,30,30,40,–,30,30,> 100,–,–,–,–,–,–,–,–,–
NS(=O)(=O)OCC1CCCCO1 (stereo not drawn),–,–,–,154,–,–,–,–,–,–,195,–,–,–,–,–,–,–,–,–
